# Test system: U2OS
# Experiment: Multiplex assay against U2OS
# Format: toxicity, cell-based
# Settings: human
# Summary of the method: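 With compound added, live cells were imaged on a CQ1 microscope at 37°C and 5% CO2; staining with Hoechst33342, BioTracker Green Microtubule Cytoskeleton Dye, MitoTracker Red and Annexin V Alexa Fluor 680 had been done at seeding. The CellPathfinder machine-learning gating scheme split cells into Hoechst high-intensity objects or normal cells, normal cells into healthy, pyknosed or fragmented nuclei, and pyknosed cells into mitotic or apoptotic. The tubulin, mitochondrial-mass and membrane-permeability phenotypes are per cents of healthy-nucleus cells.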
# [1] = 12 h, 1 µM, compound concentration 1 uM, replicate 1
# [2] = 12 h, 1 µM, compound concentration 1 uM, replicate 2
# [3] = 12 h, 10 µM, compound concentration 10 uM, replicate 1
# [4] = 12 h, 10 µM, compound concentration 10 uM, replicate 2
# [5] = 24 h, 1 µM, compound concentration 1 uM, replicate 1
# [6] = 24 h, 1 µM, compound concentration 1 uM, replicate 2
# [7] = 24 h, 10 µM, compound concentration 10 uM, replicate 1
# [8] = 24 h, 10 µM, compound concentration 10 uM, replicate 2
# [9] = 48 h, 1 µM, compound concentration 1 uM, replicate 1
# [10] = 48 h, 1 µM, compound concentration 1 uM, replicate 2
# [11] = 48 h, 10 µM, compound concentration 10 uM, replicate 1
# [12] = 48 h, 10 µM, compound concentration 10 uM, replicate 2
compound,measurement,setting,value
c1cn2cc(-c3ccc4cn[nH]c4c3)nc(Nc3ccc(N4CCOCC4)cc3)c2n1 [ENTOSPLETINIB],Population Apoptotic (%),[1],32%
same,Population Fragmented Nuclei (%),[1],13%
same,Population Healthy Nuclei (%),[1],66%
same,Population Hoechst High Intensity Objects (%),[1],4%
same,Population Membrane Permeable-Phenotype (%),[1],13%
same,Population Mitochondria Different-Phenotype (%),[1],36%
same,Population Mitotic Cells (%),[1],67%
same,Population Normal (%),[1],95%
same,Population Pyknosed Nuclei (%),[1],20%
same,Population Tubulin-Different-Phenotype (%),[1],41%
same,Total Cell Count,[1],172
same,Population Apoptotic (%),[2],40%
same,Population Fragmented Nuclei (%),[2],16%
same,Population Healthy Nuclei (%),[2],73%
same,Population Hoechst High Intensity Objects (%),[2],5%
same,Population Membrane Permeable-Phenotype (%),[2],10%
same,Population Mitochondria Different-Phenotype (%),[2],23%
same,Population Mitotic Cells (%),[2],60%
same,Population Normal (%),[2],94%
same,Population Pyknosed Nuclei (%),[2],9%
same,Population Tubulin-Different-Phenotype (%),[2],25%
same,Total Cell Count,[2],59
same,Population Apoptotic (%),[3],76%
same,Population Fragmented Nuclei (%),[3],37%
same,Population Healthy Nuclei (%),[3],7%
same,Population Membrane Permeable-Phenotype (%),[3],12%
same,Population Mitochondria Different-Phenotype (%),[3],61%
same,Population Mitotic Cells (%),[3],23%
same,Population Pyknosed Nuclei (%),[3],55%
same,Population Tubulin-Different-Phenotype (%),[3],73%
same,Total Cell Count,[3],161
same,Population Apoptotic (%),[4],92%
same,Population Fragmented Nuclei (%),[4],30%
same,Population Healthy Nuclei (%),[4],2%
same,Population Hoechst High Intensity Objects (%),[4],25%
same,Population Membrane Permeable-Phenotype (%),[4],21%
same,Population Mitochondria Different-Phenotype (%),[4],82%
same,Population Mitotic Cells (%),[4],7%
same,Population Normal (%),[4],74%
same,Population Pyknosed Nuclei (%),[4],67%
same,Population Tubulin-Different-Phenotype (%),[4],78%
same,Total Cell Count,[4],56
same,Population Apoptotic (%),[5],37%
same,Population Fragmented Nuclei (%),[5],12%
same,Population Healthy Nuclei (%),[5],70%
same,Population Membrane Permeable-Phenotype (%),[5],4%
same,Population Mitochondria Different-Phenotype (%),[5],33%
same,Population Mitotic Cells (%),[5],62%
same,Population Pyknosed Nuclei (%),[5],16%
same,Population Tubulin-Different-Phenotype (%),[5],24%
same,Total Cell Count,[5],182
same,Population Apoptotic (%),[6],14%
same,Population Fragmented Nuclei (%),[6],14%
same,Population Healthy Nuclei (%),[6],74%
same,Population Hoechst High Intensity Objects (%),[6],4%
same,Population Membrane Permeable-Phenotype (%),[6],17%
same,Population Mitochondria Different-Phenotype (%),[6],15%
same,Population Mitotic Cells (%),[6],85%
same,Population Normal (%),[6],95%
same,Population Pyknosed Nuclei (%),[6],11%
same,Population Tubulin-Different-Phenotype (%),[6],21%
same,Total Cell Count,[6],78
same,Population Apoptotic (%),[7],70%
same,Population Fragmented Nuclei (%),[7],35%
same,Population Healthy Nuclei (%),[7],6%
same,Population Hoechst High Intensity Objects (%),[7],23%
same,Population Membrane Permeable-Phenotype (%),[7],7%
same,Population Mitochondria Different-Phenotype (%),[7],49%
same,Population Mitotic Cells (%),[7],29%
same,Population Normal (%),[7],76%
same,Population Pyknosed Nuclei (%),[7],57%
same,Population Tubulin-Different-Phenotype (%),[7],53%
same,Total Cell Count,[7],186
same,Population Apoptotic (%),[8],89%
same,Population Fragmented Nuclei (%),[8],33%
same,Population Healthy Nuclei (%),[8],2%
same,Population Hoechst High Intensity Objects (%),[8],26%
same,Population Membrane Permeable-Phenotype (%),[8],8%
same,Population Mitochondria Different-Phenotype (%),[8],36%
same,Population Mitotic Cells (%),[8],10%
same,Population Normal (%),[8],73%
same,Population Pyknosed Nuclei (%),[8],64%
same,Population Tubulin-Different-Phenotype (%),[8],20%
same,Total Cell Count,[8],65
same,Population Apoptotic (%),[9],46%
same,Population Fragmented Nuclei (%),[9],9%
same,Population Membrane Permeable-Phenotype (%),[9],4%
same,Population Mitochondria Different-Phenotype (%),[9],14%
same,Population Mitotic Cells (%),[9],53%
same,Population Pyknosed Nuclei (%),[9],12%
same,Population Tubulin-Different-Phenotype (%),[9],13%
same,Total Cell Count,[9],206
same,Population Apoptotic (%),[10],37%
same,Population Fragmented Nuclei (%),[10],11%
same,Population Healthy Nuclei (%),[10],77%
same,Population Hoechst High Intensity Objects (%),[10],3%
same,Population Membrane Permeable-Phenotype (%),[10],22%
same,Population Mitochondria Different-Phenotype (%),[10],20%
same,Population Mitotic Cells (%),[10],62%
same,Population Normal (%),[10],96%
same,Population Pyknosed Nuclei (%),[10],10%
same,Population Tubulin-Different-Phenotype (%),[10],22%
same,Total Cell Count,[10],111
same,Population Apoptotic (%),[11],59%
same,Population Fragmented Nuclei (%),[11],33%
same,Population Healthy Nuclei (%),[11],7%
same,Population Hoechst High Intensity Objects (%),[11],29%
same,Population Membrane Permeable-Phenotype (%),[11],7%
same,Population Mitochondria Different-Phenotype (%),[11],21%
same,Population Mitotic Cells (%),[11],40%
same,Population Normal (%),[11],70%
same,Population Pyknosed Nuclei (%),[11],58%
same,Population Tubulin-Different-Phenotype (%),[11],16%
same,Total Cell Count,[11],232
same,Population Apoptotic (%),[12],82%
same,Population Fragmented Nuclei (%),[12],34%
same,Population Healthy Nuclei (%),[12],2%
same,Population Hoechst High Intensity Objects (%),[12],28%
same,Population Membrane Permeable-Phenotype (%),[12],20%
same,Population Mitochondria Different-Phenotype (%),[12],30%
same,Population Mitotic Cells (%),[12],17%
same,Population Normal (%),[12],71%
same,Population Pyknosed Nuclei (%),[12],63%
same,Population Tubulin-Different-Phenotype (%),[12],20%
same,Total Cell Count,[12],79
C=CC(=O)Nc1cc2c(Nc3ccc(F)c(Cl)c3)ncnc2cc1OCCCN1CCOCC1.Cl.Cl [CANERTINIB DIHYDROCHLORIDE],Population Apoptotic (%),[1],91%
same,Population Fragmented Nuclei (%),[1],16%
same,Population Healthy Nuclei (%),[1],0%
same,Population Hoechst High Intensity Objects (%),[1],5%
same,Population Membrane Permeable-Phenotype (%),[1],0%
same,Population Mitochondria Different-Phenotype (%),[1],100%
same,Population Mitotic Cells (%),[1],8%
same,Population Normal (%),[1],94%
same,Population Pyknosed Nuclei (%),[1],83%
same,Population Tubulin-Different-Phenotype (%),[1],100%
same,Total Cell Count,[1],137
same,Population Apoptotic (%),[2],95%
same,Population Fragmented Nuclei (%),[2],10%
same,Population Healthy Nuclei (%),[2],4%
same,Population Hoechst High Intensity Objects (%),[2],20%
same,Population Membrane Permeable-Phenotype (%),[2],100%
same,Population Mitotic Cells (%),[2],5%
same,Population Normal (%),[2],79%
same,Population Pyknosed Nuclei (%),[2],85%
same,Total Cell Count,[2],88
same,Population Apoptotic (%),[3],22%
same,Population Fragmented Nuclei (%),[3],5%
same,Population Healthy Nuclei (%),[3],87%
same,Population Hoechst High Intensity Objects (%),[3],2%
same,Population Membrane Permeable-Phenotype (%),[3],38%
same,Population Mitochondria Different-Phenotype (%),[3],11%
same,Population Mitotic Cells (%),[3],77%
same,Population Normal (%),[3],97%
same,Population Pyknosed Nuclei (%),[3],6%
same,Population Tubulin-Different-Phenotype (%),[3],17%
same,Total Cell Count,[3],142
same,Population Apoptotic (%),[4],33%
same,Population Fragmented Nuclei (%),[4],12%
same,Population Healthy Nuclei (%),[4],81%
same,Population Hoechst High Intensity Objects (%),[4],10%
same,Population Membrane Permeable-Phenotype (%),[4],24%
same,Population Mitochondria Different-Phenotype (%),[4],22%
same,Population Mitotic Cells (%),[4],66%
same,Population Normal (%),[4],89%
same,Population Pyknosed Nuclei (%),[4],5%
same,Population Tubulin-Different-Phenotype (%),[4],14%
same,Total Cell Count,[4],122
same,Population Apoptotic (%),[5],99%
same,Population Fragmented Nuclei (%),[5],8%
same,Population Healthy Nuclei (%),[5],4%
same,Population Hoechst High Intensity Objects (%),[5],13%
same,Population Membrane Permeable-Phenotype (%),[5],100%
same,Population Mitochondria Different-Phenotype (%),[5],100%
same,Population Mitotic Cells (%),[5],0%
same,Population Normal (%),[5],86%
same,Population Pyknosed Nuclei (%),[5],87%
same,Population Tubulin-Different-Phenotype (%),[5],100%
same,Total Cell Count,[5],137
same,Population Apoptotic (%),[6],100%
same,Population Fragmented Nuclei (%),[6],14%
same,Population Healthy Nuclei (%),[6],5%
same,Population Hoechst High Intensity Objects (%),[6],21%
same,Population Normal (%),[6],78%
same,Population Pyknosed Nuclei (%),[6],79%
same,Total Cell Count,[6],85
same,Population Apoptotic (%),[7],70%
same,Population Fragmented Nuclei (%),[7],5%
same,Population Hoechst High Intensity Objects (%),[7],3%
same,Population Mitochondria Different-Phenotype (%),[7],11%
same,Population Mitotic Cells (%),[7],29%
same,Population Normal (%),[7],96%
same,Population Pyknosed Nuclei (%),[7],9%
same,Population Tubulin-Different-Phenotype (%),[7],9%
same,Total Cell Count,[7],186
same,Population Apoptotic (%),[8],42%
same,Population Fragmented Nuclei (%),[8],9%
same,Population Healthy Nuclei (%),[8],84%
same,Population Hoechst High Intensity Objects (%),[8],8%
same,Population Membrane Permeable-Phenotype (%),[8],20%
same,Population Mitochondria Different-Phenotype (%),[8],23%
same,Population Mitotic Cells (%),[8],57%
same,Population Normal (%),[8],91%
same,Population Pyknosed Nuclei (%),[8],5%
same,Population Tubulin-Different-Phenotype (%),[8],19%
same,Total Cell Count,[8],135

# Reference: ChEMBL document CHEMBL4689842, “EUbOPEN Chemogenomics Library wave 1” (2021)
